Assay outcomes as filed in PubChem.
An excerpt weighted towards active compounds, which were near 1.8% of everything screened.
LANA-H2B inh: blocks KSHV LANA binding to histone H2A/H2B | Q9QR71 | cell-free LANA-H2A/H2B peptide, fluorescence polarization | inhibition, % (no concentration beside the values) | hit rate 0.6% among 320,000; in the data active = inhibition mostly above about 10%, no sharp cut-off; inactive = mostly below about 6.7%
ATG4B inhibitor: ATG4B (human) cysteine protease inhibition. Q9Y4P1. ATG4B cleavage of LC3-PLA2, NBD-HPC fluorescence, 1 h. inhibition, % at 8.33 µM. hit rate 0.51% among 340,000. AID 504462; in the data active = inhibition above about 40%
HDAC3 inhib: blocks human histone deacetylase 3; O15379; recombinant HDAC3, fluorogenic peptide/trypsin coupled, fluorescence; inhibition, % at 8.3 µM; hit rate 0.15% among 320,000; in the data active = inhibition above about 26%, passing the limit was not always enough; inconclusive = no clear call, values can overlap the other calls
Target sequence (O15379 whole entry, looked up): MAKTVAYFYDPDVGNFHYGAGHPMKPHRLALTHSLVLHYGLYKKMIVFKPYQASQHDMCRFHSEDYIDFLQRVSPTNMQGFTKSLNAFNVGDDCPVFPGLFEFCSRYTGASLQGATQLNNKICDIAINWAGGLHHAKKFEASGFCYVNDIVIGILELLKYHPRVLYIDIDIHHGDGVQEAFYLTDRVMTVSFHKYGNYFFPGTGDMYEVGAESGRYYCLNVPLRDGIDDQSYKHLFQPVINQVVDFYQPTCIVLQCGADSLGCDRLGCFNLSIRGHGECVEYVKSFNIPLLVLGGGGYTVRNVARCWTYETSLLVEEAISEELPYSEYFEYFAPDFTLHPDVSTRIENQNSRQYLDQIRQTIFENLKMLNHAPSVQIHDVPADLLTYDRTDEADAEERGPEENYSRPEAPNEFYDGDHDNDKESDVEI
HKDC1 inh: HKDC1 (human) hexokinase inhibition. Q2TB90. inhibition, % at 20 µM. hit rate 0.16% among 340,000. recombinant HKDC1, G6PDH/diaphorase resazurin coupled fluorescence;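 active = inhibition above about 35% when tested at 20 µM, limit read from the data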;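 also: plate controls were DMSO wells with enzyme for no effect and DMSO wells lacking enzyme for full effect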
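Test system: recombinant HKDC1 (HK5) hexokinase enzyme, produced in-house / Doses: 20 µM test compound, 1% DMSO / Timing: 90 min, room temperature / Detection: G6PDH/diaphorase-coupled fluorescence, 1 mM NADP, 100 µM resazurin, 525/613 nm / Control set: DMSO wells with and without enzyme mix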
Bfl-1 A1 inh: inhibitors of the anti-apoptotic protein A1, read as caspase activation. hit rate 0.066% among 330,000. caspase activation, % (test concentration not listed). AID 2462. MEF A1-2A-BIM cells, Caspase-Glo 3/7 luminescence, 3 h; percent of clofoctol response, vehicle zero;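 active = over half of replicate activation scores above 10%, or exactly half above 10 with the replicate mean above 10; inconclusive = replicate mean below 10 yet half the replicates above 10; inactive = over half of replicates below 10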
AI-2 QS modul: Vibrio harveyi AI-2 quorum sensing modulation. Vibrio harveyi JMH597 AI-2 luminescence/OD600 ratio, 9 h; hits give low values; strain lacks LuxN and CqsS sensors; 0 = neutral-control median. hit rate 0.4% among 300,000. activity change, % at 7.5 µM; in the data active = activity change below about -75%, passing the limit was not always enough; inconclusive = no clear call, values can overlap the other calls;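 also: luminescence divided by OD600 gain over 9 h not by final OD600 alone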
* marks the source's active call; other numbers are inactive results; ? = inconclusive; nt = no result shown; + = active, no number.

SMILES | LANA-H2B inh | ATG4B inhibitor | HDAC3 inhib | HKDC1 inh | Bfl-1 A1 inh | AI-2 QS modul
CN1C[C@@H]2[C@@H]3C(=O)N(C)C(=O)[C@@H]3[C@](C)(C1=O)N2C(=O)c1ccc(C(C)(C)C)cc1 | nt | 1.0 | nt | -2.3 | nt | nt
Cc1ccc(Sc2ncccc2C(=O)O)cc1 | 5.6 | -1.4 | 3.6 | -9.9 | 0.3 | -79.6*
C[C@H]1C[C@H]2[C@@H]3CCC4=CC(=O)C=C[C@]4(C)[C@@]3(F)[C@@H](O)C[C@]2(C)[C@@]1(O)C(=O)CO | 9.5 | -1.7 | -0.9 | -1.9 | 1.7 | -1.3
Cc1ccc(OCc2nnc(SCC(=O)CC(=O)Nc3ccccc3)o2)cc1 | 17.3* | -2.9 | 10.0 | -3.0 | 0.3 | 13.1
CCCCc1ccc(N=N/C(C(=O)Nc2ccc(NC(C)=O)cc2OC)=C(/C)O)cc1 | 47.3* | 0.7 | -1.4 | -1.4 | -0.6 | 17.3
CC(C)N1CC=C2C(C#N)=C(N)C(C#N)(C#N)C(c3ccccc3)C2C1 (stereo not given) | + | -6.4 | -16.0 | 12.4 | -0.6 | 8.6
Cc1ccc(-n2sc3ccccc3c2=O)cc1S(=O)(=O)N1CCCCC1 | 6.5 | -6.2 | 39.4* | 3.3 | -2.3 | 41.2
COc1ccc(CCC(=O)Nc2cccc(Cl)c2)cc1 | -1.2 | -12.6 | 3.2 | -0.9 | -0.1 | -82.9*
CCN1CCN(S(=O)(=O)c2ccc(C(C)(C)C)cc2)CC1 | 13.1* | 10.8 | -3.9 | 0.3 | -0.1 | 5.9
CC1(c2ccc(OC(F)F)cc2)NC(=O)N(CC(=O)Nc2ccc3[nH]c(=O)[nH]c3c2)C1=O (stereo not given) | 0.6 | -11.2 | 0.6 | -2.2 | 0.4 | 15.6
Cc1ccc(-c2nc(N)s[n+]2-c2ccccc2)cc1 | -13.3 | -8.5 | 62.4* | -6.3 | 0.5 | 18.4
CCOc1ccc(NC(=O)CCC(=O)NNS(=O)(=O)c2ccccc2[N+](=O)[O-])cc1 | 6.6 | 1.2 | 1.4 | -5.7 | -0.3 | 8.8
CCCN(CC(=O)Nc1ccccc1OC)C(=O)CCNC(=O)c1ccccc1OC | 41.4* | -0.4 | -6.7 | -3.0 | 0.9 | 17.9
Cn1cccc1Cc1nnc(SCC(=O)Nc2nccs2)n1CCc1ccccc1 | -2.0 | 7.5 | 2.1 | 0.0 | 1.0 | 31.2
CN(Cc1ccccc1C#N)S(=O)(=O)c1cccs1 | -0.5 | 9.3 | -3.0 | 4.5 | 1.6 | 20.9
CS(=O)(=O)Nc1ccc(C2=NN(C(=O)c3cccc(F)c3)C(c3cccs3)C2)cc1 (stereo not given) | 0.9 | -1.9 | -5.0 | 1.8 | 5.4* | 22.5
CCOc1c2ccc(C(=O)N[C@H](C)C3CCCCC3)cc2nn1CC | -5.7 | -6.0 | -19.9 | -5.3 | 1.4 | 27.7
Nc1cccc2nsnc12 | 1.1 | -2.5 | 3.7 | 20.8 | -1.0 | 21.2
COc1ccccc1NC(=O)C(C)OC(=O)C1COc2ccccc2O1 (stereo not given) | 20.6* | -5.8 | -0.3 | -1.8 | -0.5 | nt
CN(C)CCOCCOc1ccc(Cl)cc1Br | 12.0* | 2.1 | 3.8 | -5.4 | -0.5 | 16.4
O=C1NC[C@H](Cc2ccccc2)N(CC2CCN(CCC34CC5CC(CC(C5)C3)C4)CC2)C1=O | nt | nt | nt | -3.7 | nt | nt
O=S(=O)(Nc1ccc(C(F)(F)F)cc1)c1cccs1 | 1.2 | -2.4 | 10.0 | 1.0 | -0.5 | -84.9*
CSCCC(NC(=O)c1ccc(Cl)cc1Cl)C(=O)N1CCCCCCC1 (stereo not given) | nt | 8.7 | nt | -8.2 | nt | nt
CCC(=O)n1nc(-c2cccnc2)nc1NCc1ccccc1 | nt | -9.9 | nt | 0.2 | nt | 28.1
CCOC(=O)C1CCCN(C(=O)c2cc(CN3C(=O)c4ccccc4C3=O)ccc2OC)C1 (stereo not given) | 27.8* | 1.8 | -3.8 | -3.4 | 2.6 | 15.4
SMILES | LANA-H2B inh | ATG4B inhibitor | HDAC3 inhib | HKDC1 inh | Bfl-1 A1 inh | AI-2 QS modul
O=C(NC1CCCCC1)C(c1ccc(O)cc1)N(CC1CCCO1)C(=O)C1COc2ccccc2O1 (stereo not given) | 2.0 | -13.9 | 2.6 | 0.0 | -0.2 | 28.3
COC(=O)c1cnn(-c2cc(Oc3cccc(C)c3)ncn2)c1N | 1.1 | 0.5 | 1.5 | -5.6 | -0.2 | -87.6*
CCOC(=O)c1ccc(NC(=S)NCc2ccc(S(N)(=O)=O)cc2)cc1 | -9.3 | -9.1 | 4.6 | -1.2 | 1.1 | 21.9
CC(NC(=O)CSc1nnc(COc2ccccc2)o1)c1ccccc1 (stereo not given) | 20.3* | -15.1 | -4.4 | 4.9 | 1.0 | 5.6
COc1ccc(C(=O)N2CCn3c2nc2ccccc23)cc1 | -4.1 | 2.7 | 4.4 | -4.2 | -1.4 | 8.0
O=c1c2cc(Br)ccc2nc(-c2ccc([N+](=O)[O-])cc2)n1O | 1.7 | 1.7 | 3.7 | -5.3 | 0.0 | -167.5*
Cc1ccc(C)c(NC(=S)NC(NC(=O)Cc2cccc3ccccc23)C(Cl)(Cl)Cl)c1 (stereo not given) | -5.6 | 5.3 | -5.2 | -2.0 | 11.6* | 11.9
COc1cccc(CNC(=O)C(=O)NCC2CCCN2S(=O)(=O)c2cc(C)ccc2C)c1 (stereo not given) | -0.8 | -8.3 | -7.2 | -1.1 | -0.4 | 14.1
CCC(NC(=O)CC[C@H]1O[C@@H](n2cc(C)c(=O)[nH]c2=O)C[C@@H]1O)c1ccccc1 (stereo not given in full) | nt | -6.4 | nt | -5.1 | nt | nt
Cc1ccccc1CN1CCN(Cc2ccc3cccc(F)c3n2)CC1CCO (stereo not given) | -3.9 | -4.2 | -2.1 | -6.1 | -0.7 | 14.9
Cc1c(CCO)c(=O)n2n1CCCC2 | nt | 5.3 | nt | -4.3 | nt | nt
O=C(Oc1ccc(N(Cc2cccs2)C2=NS(=O)(=O)c3ccccc32)cc1)c1ccco1 | -1.9 | -0.3 | 58.1* | -2.7 | 0.9 | 28.2
CCCCN1C[C@H](CO)Oc2cccc(F)c2S1(=O)=O | nt | 6.3 | nt | -6.7 | nt | nt
CCn1nc(C)cc1-c1nnc(Sc2ncc([N+](=O)[O-])s2)n1C | 1.3 | 0.6 | 3.0 | 6.4 | -0.1 | -237.9*
Cc1noc(C)c1C(=O)NCC(=O)Nc1ccccc1Br | 1.6 | -2.5 | -10.2 | -1.9 | 0.8 | nt
C[C@]12c3[nH]c4cc(-c5ccco5)ccc4c3CCN1C(=O)[C@@H](CC(=O)NCc1cccc(C(F)(F)F)c1)C[C@@H]2C(=O)N1CCCCC1 | nt | 6.8 | nt | 3.3 | nt | nt
CC(=O)C1=C(O)C(CSCc2ccccc2)N(C)C1=O (stereo not given) | nt | 2.6 | nt | -3.0 | nt | nt
CCOC(=O)[C@H]1[C@H]2COc3ccc(Cl)cc3[C@@H]2N2C(=O)c3cc(Br)ccc3NC(=O)[C@@]12C | 16.7* | -12.4 | 2.8 | 2.7 | 0.0 | nt
CCC(C)[C@H](NC(=O)N1CCn2c1nc1ccccc12)C(=O)NCc1ccccc1 (stereo not given in full) | 0.8 | -4.1 | 2.4 | 6.2 | -1.1 | -0.8
CS/C(=C(/C#N)S(=O)(=O)c1ccc(Cl)cc1)N1CCOCC1 | 2.1 | -16.3 | 4.5 | -0.7 | 0.3 | 16.6
Clc1ccc(C(c2ccccc2Cl)C(Cl)Cl)cc1 (stereo not given) | -5.0 | 5.2 | 5.7 | 1.9 | 0.2 | nt
CC(=O)Nc1ccc(-c2cn3ccsc3n2)cc1 | 14.6* | -8.4 | -6.0 | -2.8 | -2.5 | -3.6
CCCCN(C(=O)c1ccc(NC2CC2)c([N+](=O)[O-])c1)c1c(N)n(CCCC)c(=O)[nH]c1=O | nt | -0.4 | nt | -1.4 | nt | nt
CC1(C)c2ccccc2-c2nc3ccccc3cc2C1N1CCOCC1 (stereo not given) | nt | 0.0 | nt | 2.6 | nt | nt
Nc1cc2nsnc2cc1Br | -1.0 | 65.2* | -2.3 | -4.3 | 0.1 | 24.9
CCCc1c(C(=O)Nc2ccc(OC)cc2)cnn1-c1ccccc1 | 2.8 | 3.2 | 1.5 | 0.3 | 1.7 | 11.9
N/C(=N\OC(=O)c1ccccc1)C(C(=O)NOC(=O)c1ccccc1)C1CCCCC1 (stereo not given) | nt | -4.1 | nt | 12.3 | nt | nt
